Laboratory results published in ChEMBL document CHEMBL4715728, “New bifunctional antioxidant/σ1 agonist ligands: Preliminary chemico-physical and biological evaluation” (Bioorg Med Chem, 2016).

Experiments:
[1] = Stability of compound in non-enzymatic stimulated-gastric fluid at pH 1.3 assessed as half life by HPLC-UV assay; format: physicochemical; conditions: non-enzymatic simulated gastric fluid
Method in brief: (§1)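 Chemical hydrolysis in 0.02 M HCl buffer pH 1.3 (non-enzymatic simulated gastric fluid) or 0.02 M phosphate buffer pH 7.4, each containing 20% acetonitrile, at 37 °C. Started by adding the 10^-4 M acetonitrile stock. Samples taken over time and analyzed by HPLC-UV at 220 nm. Rate constants are means of triplicates.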

[2] = Cytotoxicity against Sprague-Dawley rat Cerebral cortex neuron assessed as cell viability at 0.1 uM incubated for 24 hrs by MTT assay relative to control; format: tissue-based; conditions: cerebral cortex neurons, read-out: Activity
Method in brief: (§2)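 Primary fetal rat cortical neurons, matured 8 days, treated 24 h at 37 °C with compound (0.1–100 µM; 0.5% DMSO or water vehicle). MTT 0.7 mg/ml was then added for 30 min at 37 °C, and formazan was extracted with isopropanol/formic acid (95:5) and read at 560 nm. Untreated control was set as 100% viability. Four independent experiments.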

[3] = Cytotoxicity against rat Sprague-Dawley Cerebral cortex neuron assessed as cell viability at 50 uM incubated for 24 hrs by MTT assay relative to control; format: tissue-based; conditions: cerebral cortex neurons, read-out: Activity; method in brief: as §2
[4] = Cytotoxicity against Sprague-Dawley rat Cerebral cortex neuron assessed as cell viability at 100 uM incubated for 24 hrs by MTT assay relative to control; format: tissue-based; conditions: cerebral cortex neurons, read-out: Activity; method in brief: as §2
[5] = Cytotoxicity against Sprague-Dawley rat Cerebral cortex neuron assessed as LDH activity at 0.1 uM incubated for 24 hrs by LDH assay (reference value: […]); format: tissue-based
Method in brief: (§3)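 Primary fetal rat cortical neurons, matured 8 days on poly-D-lysine, exposed 24 h at 37 °C to compound (0.1–100 µM; DMSO 0.5% or water vehicle). LDH released into 100 µl culture medium was measured by kit as the rate of NAD+ reduction (absorbance increase at 490 nm). Positive control was mitomycin C. Four independent experiments.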

[6] = Cytotoxicity against Sprague-Dawley rat Cerebral cortex neuron assessed as LDH activity at 1 uM incubated for 24 hrs by LDH assay (reference value: […]); format: tissue-based; method in brief: as §3
[7] = Cytotoxicity against Sprague-Dawley rat Cerebral cortex neuron assessed as LDH activity at 25 uM incubated for 24 hrs by LDH assay (reference value: […]); format: tissue-based; method in brief: as §3
[8] = Cytotoxicity against Sprague-Dawley rat Cerebral cortex neuron assessed as LDH activity at 50 uM incubated for 24 hrs by LDH assay (reference value: […]); format: tissue-based; method in brief: as §3
[9] = Cytotoxicity against Sprague-Dawley rat Cerebral cortex neuron assessed as LDH activity at 100 uM incubated for 24 hrs by LDH assay (reference value: […]); format: tissue-based; method in brief: as §3
[10] = Antioxidant activity in Sprague-Dawley rat Cerebral cortex neuron assessed as total antioxidant capacity by measuring trolox equivalents at 0.1 uM after 24 hrs; format: functional
Method in brief: (§4)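 Primary cerebral cortex neurons from rat fetuses, grown on poly-D-lysine in neurobasal medium with fetal calf serum (5% CO2, 37 °C), tested after 8 days in culture. Compounds in DMSO (0.5%) or sterile water were added and incubated 24 h at 37 °C. Cells were washed in ice-cold PBS and homogenized in 0.9% saline. Intracellular TAC (Trolox equiv.) and TOS (H2O2 equiv.) were read by kit. Ascorbic acid 10 µM (TAC) and H2O2 25 µM (TOS) served as positive controls. Four independent experiments.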

[11] = Antioxidant activity in Sprague-Dawley rat Cerebral cortex neuron assessed as total antioxidant capacity by measuring trolox equivalents at 1 uM after 24 hrs; format: functional; method in brief: as §4
[12] = Antioxidant activity in Sprague-Dawley rat Cerebral cortex neuron assessed as total antioxidant capacity by measuring trolox equivalents at 10 uM after 24 hrs; format: functional; method in brief: as §4
[13] = Antioxidant activity in Sprague-Dawley rat Cerebral cortex neuron assessed as total antioxidant capacity by measuring trolox equivalents at 25 uM after 24 hrs; format: functional; method in brief: as §4
[14] = Antioxidant activity in Sprague-Dawley rat Cerebral cortex neuron assessed as total antioxidant capacity by measuring trolox equivalents at 50 uM after 24 hrs; format: functional; method in brief: as §4
[15] = Antioxidant activity in Sprague-Dawley rat Cerebral cortex neuron assessed as total antioxidant capacity by measuring trolox equivalents at 100 uM after 24 hrs; format: functional; method in brief: as §4
[16] = Antioxidant activity in Sprague-Dawley rat Cerebral cortex neuron assessed as total oxidative stress level by measuring H2O2 equivalents at 0.1 uM after 24 hrs (reference value: 2.3 +/- 0.3 umol/L); format: functional; method in brief: as §4
[17] = Antioxidant activity in Sprague-Dawley rat Cerebral cortex neuron assessed as total oxidative stress level by measuring H2O2 equivalents at 10 uM after 24 hrs (reference value: 2.3 +/- 0.3 umol/L); format: functional; method in brief: as §4
[18] = Antioxidant activity in Sprague-Dawley rat Cerebral cortex neuron assessed as total oxidative stress level by measuring H2O2 equivalents at 25 uM after 24 hrs (reference value: 2.3 +/- 0.3 umol/L); format: functional; method in brief: as §4
[19] = Antioxidant activity in Sprague-Dawley rat Cerebral cortex neuron assessed as total oxidative stress level by measuring H2O2 equivalents at 50 uM after 24 hrs (reference value: 2.3 +/- 0.3 umol/L); format: functional; method in brief: as §4
[20] = Antioxidant activity in Sprague-Dawley rat Cerebral cortex neuron assessed as total oxidative stress level by measuring H2O2 equivalents at 100 uM after 24 hrs (reference value: 2.3 +/- 0.3 umol/L); format: functional; method in brief: as §4
[21] = Stability of compound in fasted state stimulated intestinal fluid at pH 1.3 assessed as half life in presence of 40 mg/ml pepsin by HPLC-UV assay; format: ADME; conditions: fasted state simulated intestinal fluid with pepsin
Method in brief: (§5)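 HCl buffer with pepsin or phosphate buffer with pancreatin (10 or 40 mg/ml), preincubated at 37 °C. Drug stock (50 µM in ethanol/fasted state intestinal fluid 1:9) added and shaken at 37 °C, 650 rpm. Samples quenched with ice-cold acetonitrile containing 0.5% formic acid, centrifuged at 2 °C, and the supernatant assayed by HPLC-UV. Three experiments.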

[22] = Stability of compound in fasted state stimulated intestinal fluid at pH 7.4 assessed as half life in presence of 40 mg/ml pancreatin by HPLC-UV assay; format: ADME; conditions: fasted state simulated intestinal fluid with pancreatin; method in brief: as §5
[23] = Stability of compound in rat plasma assessed as half life by HPLC-UV assay; format: ADME, cell-free
Method in brief: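 Citrated human or rat plasma diluted to 80% with 0.02 M phosphate buffer pH 7.4, 37 °C with shaking. Compound added from a 1 mg/ml acetonitrile stock. Aliquots deproteinized with 0.01 M HCl in methanol, centrifuged, and analyzed by HPLC-UV (C8 column, KH2PO4/methanol pH 2.5, 220 nm). Remaining intact compound plotted against time. Three experiments.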

[24] = Stability of compound in non-enzymatic stimulated-gastric fluid at pH 1.3 assessed as rate of compound hydrolysis by HPLC-UV assay; format: physicochemical; conditions: simulated gi fluid; method in brief: as §1
[25] = Stability of compound in phosphate buffer at pH 7.4 assessed as rate of compound hydrolysis by HPLC-UV assay; format: physicochemical; method in brief: as §1
[26] = Stability of compound in fasted state stimulated intestinal fluid at pH 1.3 assessed as rate of compound hydrolysis in presence of 10 mg/ml pepsin by HPLC-UV assay; format: ADME; conditions: isolated protein; method in brief: as §5

Structure (SMILES) | half-life [1] | viability at 24 h, 0.1 µM [2] | viability at 24 h, 50 µM [3] | viability at 24 h, 100 µM [4] | Activity [5] | Activity [6] | Activity [7] | Activity [8] | Activity [9] | TAC [10] | TAC [11] | TAC [12] | TAC [13] | TAC [14] | TAC [15] | Activity [16] | Activity [17] | Activity [18] | Activity [19] | Activity [20] | further results
O=C(CCCCC1CCSS1)N1CCN(Cc2ccc(F)cc2)CC1 (configuration not stated) | 88 h | 99.3% | 96.5% | 96.7% | 0.3 mU/ml | 0.28 mU/ml | 0.32 mU/ml | 0.34 mU/ml | 0.34 mU/ml | 10.9 mmol/L | 11.2 mmol/L | 12.6 mmol/L | 13.9 mmol/L | 11.4 mmol/L | 11.1 mmol/L | 0.4 µmol/L | 0.4 µmol/L | 0.5 µmol/L | 0.5 µmol/L | 0.5 µmol/L | half-life [21]: 37.2 h; half-life [22]: 32.3 h; half-life [23]: 2.92 h; Drug degradation [24]: 0.008 h⁻¹; Drug degradation [25]: 0.009 h⁻¹; Drug degradation [26]: 0.007 h⁻¹
COc1ccc(CN2CCN(C(=O)CCCCC3CCSS3)CC2)cc1 (configuration not stated) | 240 h | 98.1% | 92.7% | 89.3% | 0.28 mU/ml | 0.3 mU/ml | 0.29 mU/ml | 0.34 mU/ml | 0.34 mU/ml | 10.5 mmol/L | 11.2 mmol/L | 10.9 mmol/L | 11.3 mmol/L | 11 mmol/L | 10.8 mmol/L | 0.4 µmol/L | 0.5 µmol/L | 0.5 µmol/L | 0.5 µmol/L | 0.5 µmol/L | half-life [21]: 23.7 h; half-life [22]: 41.6 h; half-life [23]: 4.13 h; Drug degradation [24]: 0.003 h⁻¹; Drug degradation [25]: 0.003 h⁻¹; Drug degradation [26]: 0.006 h⁻¹
